Source: PubChem BioAssay (several laboratories)
Shown is part of a subset that was picked to be rich in hits.
T cruzi inh = blocks replication of Trypanosoma cruzi; 1.4% of 300,000 active; inhibition, % (concentration not given with the values); AID 1885; T. cruzi beta-gal in NIH3T3, luminescence, 90 h;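 active means mean inhibition across valid replicates above about 55%, limit read from the data; inconclusive means mean below that limit but half or more replicates reach it; inactive means mean below it, under half of replicates reach it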;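 further: signal also drops with host cell toxicity which is not excluded here; 0% = plate median of DMSO wells and 100% = zero luminescence signal; higher percent means less beta-gal luminescence so fewer parasites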
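System: Mouse NIH/3T3 fibroblasts infected with β-gal-expressing T. cruzi Tulahuen C4 | Quantity: NIH/3T3 cells, 5,000 per well | Reagent: 5000 reporter trypomastigotes per well | Dosing: Compound pinned at 50 nL/well, DMSO | Schedule: 3 h host attachment, then at least 90 h co-culture | Detection: GalScreen luminescence, 60 min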
NLRP3 yeast inh = inhibitors of NALP3 inflammasome in yeast | Yeast reconstituted NLRP3/ASC/caspase-1, beta-gal luminescence, 24 h | inhibition, % at 10 µM | 0.39% of 330,000 active;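 active means inhibition of 50% or more; inactive means inhibition below 50%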;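 further: plate controls were induced DMSO wells for no effect and uninduced yeast grown without galactose for full effect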
NALP1 inh = blocks the NALP1 inflammasome reconstituted in yeast; S. cerevisiae NALP1/ASC/caspase-1 growth, X-gal OD620, 72 h; inhibition, % at 10 µM; 0.61% of 280,000 active; in the data active means inhibition mostly above about 24%, no sharp cut-off; inactive means mostly below about 32%
Lmaj promast = inhibitors of Leishmania major promastigote growth; Leishmania major promastigotes, resazurin fluorescence viability; inhibition, % at 10 µM; 9% of 200,000 active; AID 1063; in the data active means inhibition above about 50%;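 further: promastigotes grown with compound for 44 hours at 28 °C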
PolyA inh = inhibitors of polyadenylation in S. cerevisiae; 0.02% of 300,000 active; AID 1875; S. cerevisiae SKY197-pL101 polyadenylation reporter, beta-gal luminescence; efflux-impaired pdr1/pdr3 knockout yeast; score 100 = 6 SD above DMSO; activity score, % at 12 µM;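 active means lowest replicate activity score at least 50, where 100 means six control SD above control mean; inconclusive means lowest score under 50 but half or more replicates reach 50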;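 further: yeast exposed to compound for 9 h at 30 °C; higher score means more reporter readthrough which indicates perturbed polyadenylation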
Calb FLC = affects C. albicans growth with fluconazole. growth inhibition, % (concentration not given with the values). 0.57% of 300,000 active. C. albicans CaCi-2 + fluconazole, Alamar Blue growth, 48 h;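 active means growth inhibition above about 58% in most replicates, limit read from the data, passing the limit was not always enough; inconclusive means exactly half the replicates above a set limit; inactive means most replicates below a set limit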;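 further: all wells also contain fluconazole at 8 µg/ml as a sub-toxic cotreatment; 0% = median of DMSO wells and 100% = median of geldanamycin control wells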
Numbers without * were called inactive; ? = inconclusive; . = no result shown.

SMILES	T cruzi inh	NLRP3 yeast inh	NALP1 inh	Lmaj promast	PolyA inh	Calb FLC
C=CCN1C(=O)NC(=O)/C(=C/c2ccc(N(C)C)c(Br)c2)C1=O	-10.2	-4.5	18.7	-2.0	-19.4	-14.3
COc1cccc(CCNCc2cccc(C(F)(F)F)c2)c1	64.1*	23.0	19.5	5.0	-11.9	-2.1
CC(C)CCNC(=O)c1cc(C(=O)c2cc(Br)ccc2O)cn(CCC(C)C)c1=O	38.8	16.2	-8.4	83.4*	6.4	-10.6
CN1CCc2cccc(Cl)c2CC1	.	19.1	.	.	.	.
CCOc1ccc(-c2c(C)n(-c3ccc(OCC)cc3)c3[n+]2CCCCC3)cc1	46.4	18.8	-11.8	.	0.2	86.7*
Fc1ccc(CNCCc2ccc3c(c2)OCO3)cc1	34.5	14.9	8.2	.	-2.3	-19.9
Cc1cccc(N2C(=O)NC(=O)/C(=C\c3ccc4c(c3)CCCN4Cc3ccccc3)C2=O)c1	-3.5	32.0	22.7	10.0	-6.2	-3.5
O=C1NC(=O)C(=Cc2ccc(-c3ccccc3[N+](=O)[O-])o2)C(=O)N1	-12.9	5.3	.	.	11.5	-4.0
COc1cc(/C=N/NP(=S)(c2ccccc2)c2ccccc2)ccc1O	-16.8	1.8	-23.7	80.7*	-18.1	6.2
O=C(Nc1cccc(Cl)c1)c1c(O)c2c(n(Cc3ccccc3)c1=O)CCCC2	.	.	18.5	3.1	.	.
CCCN(CC#CCOc1ccc(OC)cc1)CCC	4.6	15.3	7.8	17.9	-2.0	-8.0
CC(C)Nc1ccc(Nc2ccccc2)cc1	56.1*	31.0	.	.	8.6	-19.1
Nc1c(Br)cc([N+](=O)[O-])cc1[N+](=O)[O-]	.	-11.3	.	.	.	.
CC(C)(C)OC(=O)c1c(N)n(Cc2ccco2)c2nc3ccccc3nc12	-11.2	16.7	-18.5	35.2	-2.5	16.1
Cc1cccc(NP(=O)(Oc2ccccc2F)Oc2ccccc2F)c1C	-15.4	-15.1	15.4	80.5*	-29.9	4.7
COC(=O)C1=C(c2c(C)noc2C)C[C@@H]2CC[C@H]1N2C(=O)NCc1ccc(C(F)(F)F)cc1	.	14.0	.	.	.	.
COc1ccc(CCNC(=O)c2c(N)n(CCN3CCOCC3)c3nc4ccccc4nc23)cc1	35.1	3.4	-20.7	96.5*	3.0	-6.0
CN1CCC(N(C)c2nc(-c3ccc([N+](=O)[O-])cc3)nc3ccccc23)CC1	37.2	.	23.0	100.5*	-8.0	-1.3
FC(F)(F)Oc1ccc(NC2=NCCCS2)cc1	25.4	8.7	16.2	.	11.6	6.2
CCCCCCn1c(O)c(C=NC2CCN(Cc3ccccc3)CC2)c(=O)[nH]c1=O	49.0	15.3	40.3	54.1*	10.9	15.1
CN1CCN(C(=O)COc2ccc3ccccc3c2)CC1	4.3	20.1	0.1	.	12.6	-2.1
CC(C)CCNC(=O)c1cc(C(=O)c2cc(F)ccc2O)cn(CCC(C)C)c1=O	22.5	13.3	6.7	14.3	-11.5	3.2
CCCCn1c(O)c(/C=N/NC(=O)c2ccncc2)c(=O)[nH]c1=O	-18.8	-1.4	-8.2	.	-18.3	3.9
O=C1CN=C(c2cccc(Br)c2)c2cc(Br)ccc2N1	12.1	2.2	2.6	.	-5.5	4.5
O=C1Nc2ccccc2/C1=C/c1cnc[nH]1	39.5	1.5	1.2	98.1*	10.2	58.7
SMILES	T cruzi inh	NLRP3 yeast inh	NALP1 inh	Lmaj promast	PolyA inh	Calb FLC
CCCCn1c(NS(=O)(=O)c2ccccc2)c(C(=O)OCC)c2nc3ccccc3nc21	21.6	.	11.2	99.0*	14.4	.
Cc1cccc(N2C(=O)NC(=O)/C(=C\c3cc(C)n(-c4sc5c(c4C#N)CCCC5)c3C)C2=O)c1C	0.5	10.5	38.6	-2.7	5.2	9.6
CC(C)Oc1cc(-n2c(=S)[nH]c3ccccc3c2=O)c(Cl)cc1Cl	6.6	11.7	-1.5	5.1	-15.1	12.3
C[C@@H]1CC[C@@]2(NC1)O[C@H]1C[C@H]3[C@@H]4CC=C5C[C@@H](O)CC[C@]5(C)[C@H]4CC[C@]3(C)[C@H]1[C@@H]2C	13.9	-1.8	35.6*	.	-22.1	78.6*
Cn1c(=O)c2c(nc(N/N=C/c3c(O)n(-c4ccccc4)c(=S)[nH]c3=O)n2C)n(C)c1=O	-16.5	32.4	10.3	-14.3	-1.3	?
O=C1NC(=O)C(=Cc2ccc(-c3cc(Cl)ccc3[N+](=O)[O-])o2)C(=O)N1	2.9	.	16.5	64.3*	-2.3	27.2
CCN1C(=O)C(=Cc2ccc(C)s2)C(=O)N(CC)C1=S	-20.1	4.3	28.4	84.3*	-16.0	-1.2
O=C(CCN1CCCCC1)Nc1ccc(Br)cc1C(=O)c1ccccc1	-1.8	30.3	5.3	.	13.5	5.4
CCOC(=O)C1(CCc2ccccc2)CCN(Cc2ccc(NC(C)=O)cc2)CC1	-6.2	14.1	13.9	.	-8.8	-9.8
Fc1ccc(C(OCCN2CCCC2)c2ccc(F)cc2)cc1	22.4	11.7	20.8	90.5*	-5.1	25.7
Nc1c(C(=O)OCc2ccccc2)c2nc3ccccc3nc2n1Cc1cccs1	48.0	15.0	5.4	69.2*	-20.5	6.3
CCOc1ccc2[nH]c(=O)c(CN(CCO)C3(c4nnnn4C4CCCCC4)CCCCC3)cc2c1	3.8	11.6	22.3	11.3	-0.9	15.1
CC1CCC(NCC(O)c2ccccc2)CC1 (stereo unspecified)	-3.9	7.0	-4.5	71.2*	-2.6	3.6
CCc1ccc(CNCCc2ccc(F)cc2)cc1	58.8*	21.2	23.2	9.2	2.7	-22.5
O=[N+]([O-])c1ccc(CNCCc2ccccc2)cc1	58.6*	11.2	6.4	.	1.4	-2.2
CCN(C(=O)COC(=O)C(O)(c1ccccc1)c1ccccc1)c1c(N)n(Cc2ccccc2)c(=O)[nH]c1=O	.	14.2	.	.	.	.
CCCCC(=O)N/N=C/c1c(O)n(C2CC2)c(=S)[nH]c1=O	-12.7	-0.2	3.1	98.3*	-6.0	-9.1
c1cc2c(cc1CCNC1C3CC4CC(C3)CC1C4)OCO2 (stereo unspecified)	17.6	6.4	-54.6	86.5*	9.2	-36.0
CCOC(=O)c1c(N)n(CCN2CCCCC2)c2nc3ccccc3nc12	2.0	8.4	2.5	54.9*	2.7	0.5
CC1CCC(C(C)C)C(OC(=O)COC(=O)c2ccccc2N)C1 (stereo unspecified)	-0.6	0.6	19.1	55.0*	6.8	-0.6
COc1ccc(CN2CCCC(C(=O)c3ccc(Cl)cc3)C2)c(OC)c1 (stereo unspecified)	37.5	35.9	33.9	.	-7.6	23.7
c1ccc2c(CCNCc3ccc4c(c3)OCO4)c[nH]c2c1	21.5	6.3	-30.0	77.4*	12.4	-3.7
